Results from ChEMBL document CHEMBL1142890, “Structure-antibacterial activity of arylcarbonyl- and arylsulfonyl-piperazine 5-triazolylmethyl oxazolidinones” (2007).
Converted amounts (≈) assume the structure as drawn.

Legend:
[1] = system: Staphylococcus aureus; assay: Antimicrobial activity against Staphylococcus aureus ATCC 25922 in presence of 50% human plasma […]; assay type: functional; settings: ATCC 25923, Plasma, in the assay text read “ATCC 25923” for “ATCC 25922”
Method in brief: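 S. aureus ATCC 25923 tested in Mueller–Hinton broth supplemented with 50% human plasma. Test compounds dissolved in 20% water in DMSO. Inoculum 10⁷ CFU/ml, incubated 35 °C for 18 h. MIC was the lowest concentration completely inhibiting growth.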

[2] = system: Staphylococcus aureus; assay: Antimicrobial activity against methicillin-susceptible Staphylococcus aureus by agar dilution method; assay type: functional
Method in brief: (§1)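 Agar dilution per CLSI on Mueller-Hinton agar, test agents at 0.12 to 8 µg/ml; test compounds dissolved in 20% water in DMSO, linezolid in 40% water in ethanol, vancomycin in water. Clinical isolates inoculated at final 10^7 CFU/ml, incubated 35 °C for 18 h. MIC = lowest concentration completely inhibiting growth; reported as range across isolates.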

[3] = system: Staphylococcus aureus; assay: Antimicrobial activity against methicillin-resistant Staphylococcus aureus by agar dilution method; assay type: functional; method in brief: as §1
[4] = system: Staphylococcus; assay: Antimicrobial activity against methicillin-susceptible coagulase-negative staphylococcus by agar dilution method; assay type: functional; method in brief: as §1
[5] = system: Streptococcus pneumoniae; assay: Antimicrobial activity against Streptococcus pneumoniae by agar dilution method; assay type: functional
Method in brief: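 Agar dilution per CLSI on Mueller–Hinton agar holding drug dilutions from 0.12 to 8 µg/ml. Staphylococci and enterococci tested on plain MH agar, S. pneumoniae on MH agar with 5% sheep blood. Test compounds dissolved in 20% water in DMSO. Inoculum 10⁷ CFU/ml, incubated 35 °C for 18 h. MIC was the lowest concentration giving complete growth inhibition.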

[6] = system: Enterococcus; assay: Antimicrobial activity against vancomycin-sensitive Enterococcus by agar dilution method; assay type: functional; method in brief: as §1
[7] = system: Enterococcus; assay: Antimicrobial activity against vancomycin-resistant Enterococcus by agar dilution method; assay type: functional; method in brief: as §1
[8] = system: Haemophilus influenzae; assay: Antimicrobial activity against Haemophilus influenzae; assay type: functional
[9] = system: Moraxella catarrhalis; assay: Antimicrobial activity against Moraxella catarrhalis; assay type: functional
[10] = system: Escherichia coli; assay: Antimicrobial activity against Escherichia coli ATCC 25922; assay type: functional
[11] = system: Staphylococcus; assay: Antimicrobial activity against methicillin-resistant coagulase-negative Staphylococcus by agar dilution method; assay type: functional; method in brief: as §1
[12] = system: Staphylococcus aureus; assay: Antimicrobial activity against Staphylococcus aureus ATCC 25923 by agar dilution method

Structure (SMILES) | MIC [1] | MIC [2] | MIC [3] | MIC [4] | MIC [5] | MIC [6] | MIC [7] | MIC [8] | MIC [9] | MIC [10] | MIC [11] | MIC [12]
Cc1ccc(C(=O)N2CCN(c3ccc(N4C[C@H](Cn5ccnn5)OC4=O)cc3F)CC2)cc1 | 8 mg/L | 0.5 mg/L (≈ 1.08 µM) | 0.5 mg/L (≈ 1.08 µM) | 0.5 mg/L (≈ 1.08 µM) | 2 mg/L (≈ 4.31 µM) | 1 mg/L (≈ 2.15 µM) | 0.5 mg/L (≈ 1.08 µM) | ≥ 8 mg/L | ≥ 8 mg/L | ≥ 8 mg/L | 0.5 mg/L (≈ 1.08 µM) | 1 mg/L (≈ 2.15 µM)
O=C(c1cccc([N+](=O)[O-])c1)N1CCN(c2ccc(N3C[C@H](Cn4ccnn4)OC3=O)cc2F)CC1 | 2 mg/L | 0.25 mg/L (≈ 0.505 µM) | 0.25 mg/L (≈ 0.505 µM) | 0.5 mg/L (≈ 1.01 µM) | 0.25 mg/L (≈ 0.505 µM) | 0.5 mg/L (≈ 1.01 µM) | 0.5 mg/L (≈ 1.01 µM) | ≥ 8 mg/L | ≥ 8 mg/L | ≥ 8 mg/L | 0.25 mg/L (≈ 0.505 µM) | 2 mg/L (≈ 4.04 µM)
O=C(c1cccs1)N1CCN(c2ccc(N3C[C@H](Cn4ccnn4)OC3=O)cc2F)CC1 | 4 mg/L | 0.5 mg/L (≈ 1.1 µM) | 0.5 mg/L (≈ 1.1 µM) | 0.25 mg/L (≈ 0.548 µM) | 0.25 mg/L (≈ 0.548 µM) | 0.5 mg/L (≈ 1.1 µM) | 0.5 mg/L (≈ 1.1 µM) | ≥ 8 mg/L | ≥ 8 mg/L | ≥ 8 mg/L | 0.25 mg/L (≈ 0.548 µM) | 0.5 mg/L (≈ 1.1 µM)
O=C(C(=O)N1CCN(c2ccc(N3C[C@H](Cn4ccnn4)OC3=O)cc2F)CC1)c1cccs1 | 2 mg/L | 0.25 mg/L (≈ 0.516 µM) | 0.25 mg/L (≈ 0.516 µM) | 0.25 mg/L (≈ 0.516 µM) | 0.25 mg/L (≈ 0.516 µM) | 0.5 mg/L (≈ 1.03 µM) | 0.25 mg/L (≈ 0.516 µM) | ≥ 8 mg/L | ≥ 8 mg/L | ≥ 8 mg/L | 0.25 mg/L (≈ 0.516 µM) | 0.5 mg/L (≈ 1.03 µM)
O=C(c1ccccc1F)N1CCN(c2ccc(N3C[C@H](Cn4ccnn4)OC3=O)cc2F)CC1 | 8 mg/L | 0.25 mg/L (≈ 0.534 µM) | 0.25 mg/L (≈ 0.534 µM) | 0.25 mg/L (≈ 0.534 µM) | 1 mg/L (≈ 2.13 µM) | 0.5 mg/L (≈ 1.07 µM) | 0.5 mg/L (≈ 1.07 µM) | ≥ 8 mg/L | ≥ 8 mg/L | ≥ 8 mg/L | 0.25 mg/L (≈ 0.534 µM) | 0.5 mg/L (≈ 1.07 µM)
O=C(c1ccccc1[N+](=O)[O-])N1CCN(c2ccc(N3C[C@H](Cn4ccnn4)OC3=O)cc2F)CC1 | 2 mg/L | 1 mg/L (≈ 2.02 µM) | 0.5 mg/L (≈ 1.01 µM) | 1 mg/L (≈ 2.02 µM) | 0.5 mg/L (≈ 1.01 µM) | 2 mg/L (≈ 4.04 µM) | 1 mg/L (≈ 2.02 µM) | ≥ 8 mg/L | ≥ 8 mg/L | ≥ 8 mg/L | 1 mg/L (≈ 2.02 µM) | 2 mg/L (≈ 4.04 µM)
O=C(/C=C/c1ccccc1Cl)N1CCN(c2ccc(N3C[C@H](Cn4ccnn4)OC3=O)cc2F)CC1 | > 8 mg/L | 0.25 mg/L (≈ 0.489 µM) | 0.25 mg/L (≈ 0.489 µM) | 0.25 mg/L (≈ 0.489 µM) | 4 mg/L (≈ 7.83 µM) | 0.5 mg/L (≈ 0.979 µM) | 0.25 mg/L (≈ 0.489 µM) | ≥ 8 mg/L | ≥ 8 mg/L | ≥ 8 mg/L | 0.25 mg/L (≈ 0.489 µM) | 0.5 mg/L (≈ 0.979 µM)
Cc1ccccc1C(=O)N1CCN(c2ccc(N3C[C@H](Cn4ccnn4)OC3=O)cc2F)CC1 | 8 mg/L | 0.5 mg/L (≈ 1.08 µM) | 0.5 mg/L (≈ 1.08 µM) | 0.5 mg/L (≈ 1.08 µM) | 1 mg/L (≈ 2.15 µM) | 1 mg/L (≈ 2.15 µM) | 1 mg/L (≈ 2.15 µM) | ≥ 8 mg/L | ≥ 8 mg/L | ≥ 8 mg/L | 0.5 mg/L (≈ 1.08 µM) | 2 mg/L (≈ 4.31 µM)
O=C(Cc1ccccc1)N1CCN(c2ccc(N3C[C@H](Cn4ccnn4)OC3=O)cc2F)CC1 | 4 mg/L | 0.5 mg/L (≈ 1.08 µM) | 0.5 mg/L (≈ 1.08 µM) | 0.5 mg/L (≈ 1.08 µM) | 0.5 mg/L (≈ 1.08 µM) | 0.5 mg/L (≈ 1.08 µM) | 1 mg/L (≈ 2.15 µM) | ≥ 8 mg/L | ≥ 8 mg/L | ≥ 8 mg/L | 0.5 mg/L (≈ 1.08 µM) | 2 mg/L (≈ 4.31 µM)
O=C(c1ccccc1)N1CCN(c2ccc(N3C[C@H](Cn4ccnn4)OC3=O)cc2F)CC1 | 1 mg/L | 0.25 mg/L (≈ 0.555 µM) | 0.25 mg/L (≈ 0.555 µM) | 0.25 mg/L (≈ 0.555 µM) | 1 mg/L (≈ 2.22 µM) | 0.25 mg/L (≈ 0.555 µM) | 0.25 mg/L (≈ 0.555 µM) | ≥ 8 mg/L | ≥ 8 mg/L | ≥ 8 mg/L | 0.25 mg/L (≈ 0.555 µM) | 1 mg/L (≈ 2.22 µM)
O=C(c1ccc(Cl)cc1)N1CCN(c2ccc(N3C[C@H](Cn4ccnn4)OC3=O)cc2F)CC1 | 8 mg/L | 0.25 mg/L (≈ 0.516 µM) | 0.25 mg/L (≈ 0.516 µM) | 0.12 mg/L (≈ 0.247 µM) | 1 mg/L (≈ 2.06 µM) | 0.5 mg/L (≈ 1.03 µM) | 0.5 mg/L (≈ 1.03 µM) | ≥ 8 mg/L | ≥ 8 mg/L | ≥ 8 mg/L | 0.12 mg/L (≈ 0.247 µM) | 0.5 mg/L (≈ 1.03 µM)
O=C(c1ccco1)N1CCN(c2ccc(N3C[C@H](Cn4ccnn4)OC3=O)cc2F)CC1 | 4 mg/L | 0.5 mg/L (≈ 1.14 µM) | 0.5 mg/L (≈ 1.14 µM) | 0.25 mg/L (≈ 0.568 µM) | 0.25 mg/L (≈ 0.568 µM) | 0.5 mg/L (≈ 1.14 µM) | 0.5 mg/L (≈ 1.14 µM) | ≥ 8 mg/L | ≥ 8 mg/L | ≥ 8 mg/L | 0.25 mg/L (≈ 0.568 µM) | 1 mg/L (≈ 2.27 µM)
O=C(/C=C/c1ccccc1)N1CCN(c2ccc(N3C[C@H](Cn4ccnn4)OC3=O)cc2F)CC1 | > 8 mg/L | 0.25 mg/L (≈ 0.525 µM) | 0.25 mg/L (≈ 0.525 µM) | 0.25 mg/L (≈ 0.525 µM) | 1 mg/L (≈ 2.1 µM) | 0.5 mg/L (≈ 1.05 µM) | 0.25 mg/L (≈ 0.525 µM) | ≥ 8 mg/L | ≥ 8 mg/L | ≥ 8 mg/L | 0.25 mg/L (≈ 0.525 µM) | 0.5 mg/L (≈ 1.05 µM)
Cc1cccc(C(=O)N2CCN(c3ccc(N4C[C@H](Cn5ccnn5)OC4=O)cc3F)CC2)c1 | 8 mg/L | 0.25 mg/L (≈ 0.538 µM) | 0.25 mg/L (≈ 0.538 µM) | 0.25 mg/L (≈ 0.538 µM) | 1 mg/L (≈ 2.15 µM) | 0.5 mg/L (≈ 1.08 µM) | 0.5 mg/L (≈ 1.08 µM) | ≥ 8 mg/L | ≥ 8 mg/L | ≥ 8 mg/L | 0.25 mg/L (≈ 0.538 µM) | 0.5 mg/L (≈ 1.08 µM)
O=C1O[C@@H](Cn2ccnn2)CN1c1ccc(N2CCOCC2)c(F)c1 | 1 mg/L | 0.5 mg/L (≈ 1.44 µM) | 0.5 mg/L (≈ 1.44 µM) | 0.5 mg/L (≈ 1.44 µM) | 0.5 mg/L (≈ 1.44 µM) | 0.5 mg/L (≈ 1.44 µM) | 1 mg/L (≈ 2.88 µM) | ≥ 8 mg/L | ≥ 8 mg/L | ≥ 8 mg/L | 0.5 mg/L (≈ 1.44 µM) | 1 mg/L (≈ 2.88 µM)
